These results are taken from ChEMBL document CHEMBL1122340, “11,12-secoprostaglandins. 6. Interphenylene analogues of acylhydroxyalkanoic acids and related compounds as renal vasodilators” (1983).

The subject of assay [1] is Canis familiaris. The experiment in a line: Percentage change in renal resistance in anesthetized dogs. It counts as functional, Canis lupus familiaris. The procedure, abridged: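 Anesthetized dogs, femoral artery and vein catheterized for BP and iv injection; at least 30 min recovery after surgery. Mean renal blood flow and mean arterial BP sampled at 1-min intervals over a 30-min control period, then 500 µg/kg given iv bolus in aqueous solution as Na salt, monitored 30 min more. Renal resistance = mean BP / mean RBF. Two dogs per compound; saline placebo in three dogs.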

Assay [2] deals with Canis familiaris. The experiment in a line: Mean arterial blood pressure in conscious dog at 0-1 hr after 5 mg/kg (po) compound administration. Type of assay: functional, Canis lupus familiaris. Put shortly: (§1)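 Conscious dogs, 3 per group. Dose 5 mg/kg given orally in a gelatin capsule; lactose capsule as placebo. Renal blood flow (flow meters), arterial pressure (transducer) and heart rate recorded digitally every 2 min through a 30-min predrug control period and 5 h postdose. Readings averaged for the control period and for each posttreatment hour; means ± SE.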

For assay [3], the system named is Canis familiaris. Put plainly: Mean heart rate in conscious dog at 1-2 hr after 5 mg/kg (po) compound administration. It counts as functional, Canis lupus familiaris. Put shortly: as §1
Assay [4] deals with Canis familiaris. The experiment in a line: Mean arterial blood pressure in conscious dog at 3-4 h after 5 mg/kg (po) compound administration. Type of assay: functional, Canis lupus familiaris. The procedure, abridged: as §1
Assay [5] deals with Canis familiaris. The experiment in a line: Mean renal blood flow (RBF) in conscious dog at 2-3 hr after 5 mg/kg (po). It counts as functional, Canis lupus familiaris, Kidney. Put shortly: as §1
Assay [6] has as its system Canis familiaris. The experiment in a line: Mean heart rate in conscious dog at 2-3 hr after 5 mg/kg (po) compound administration. It counts as functional, Canis lupus familiaris. The procedure, abridged: as §1
The subject of assay [7] is Canis familiaris. Put plainly: Mean heart rate in conscious dog at 4-5 hr after 5 mg/kg (po) compound administration. It counts as functional, Canis lupus familiaris. Put shortly:
as §1

Assay [8] concerns Canis familiaris. Put plainly: Mean renal blood flow in (RBF) conscious dog at 3-4 hr after 5 mg/kg (po). Type of assay: functional, Canis lupus familiaris, Kidney. Put shortly: as §1
The subject of assay [9] is Canis familiaris. The experiment in a line: Mean arterial blood pressure in conscious dog at 4-5 h after 5 mg/kg (po) compound administration. It counts as functional, Canis lupus familiaris. The procedure, abridged: as §1
In assay [10] the test system is Canis familiaris. The experiment in a line: Mean heart rate in conscious dog at 0-1 hr after 5 mg/kg (po) compound administration. Type of assay: functional, Canis lupus familiaris. Put shortly: as §1
Assay [11] has as its system Canis familiaris. Put plainly: Mean renal blood flow (RBF) in conscious dog at 1-2h after 5 mg/kg (po). Type of assay: functional, Canis lupus familiaris, Kidney. The procedure, abridged: as §1
Assay [12] relates to Canis familiaris. The experiment in a line: Mean renal blood (RBF) flow in conscious dog at 0-1 hr after 5 mg/kg (po). Type of assay: functional, Canis lupus familiaris, Kidney. The procedure, abridged: as §1
The test system of assay [13] is Canis familiaris. The experiment in a line: Mean arterial blood pressure in conscious dog at 2-3 h after 5 mg/kg (po) compound administration. Type of assay: functional, Canis lupus familiaris. The procedure, abridged: as §1
Assay [14] relates to Canis familiaris. Put plainly: Mean heart rate in conscious dog at 3-4 h after 5 mg/kg (po) compound administration. It counts as functional, Canis lupus familiaris. Put shortly:
as §1

Assay [15] deals with Canis familiaris. The experiment in a line: Mean renal blood flow (RBF) in conscious dog at 4-5 hr after 5 mg/kg (po). Type of assay: functional, Canis lupus familiaris, Kidney. The procedure, abridged: as §1
Assay [16] relates to Canis familiaris. The experiment in a line: Mean arterial blood pressure in conscious dog at 1-2 hr after 5 mg/kg (po) compound administration. Type of assay: functional, Canis lupus familiaris. The procedure, abridged:
as §1

As for `CCCCCC(O)CCCC(CCCc1cccc(C(=O)O)c1)C(C)=O` (stereo unspecified), the Change in the assay on Canis familiaris [1] was -20%.
Same read-out and setting: to `CCCCCC(O)CCCN(CCCc1ccc(C(=O)O)cc1)S(C)(=O)=O` (stereo unspecified) belongs 5%.
As to `CCCCCC(O)CCCC(CCCc1ccc(C(=O)O)cc1)C(C)=O` (stereo unspecified), the MABP is given as 116 mmHg in the assay with Canis familiaris [2]; 95 mmHg in the assay on Canis familiaris [4]; 106 mmHg in the assay with Canis familiaris [9]; 97 mmHg in the assay with Canis familiaris [13]; 106 mmHg in the assay on Canis familiaris [16]. Besides, the HR is given as 73 beats min-1 with Canis familiaris [3]; 74 beats min-1 in the assay with Canis familiaris [6]; 68 beats min-1 in the assay with Canis familiaris [7]; 74 beats min-1 with Canis familiaris [10]; 64 beats min-1 in the assay on Canis familiaris [14]. The RBF came to 173 mL/min in the assay on Canis familiaris [5]; 139 mL/min in the assay on Canis familiaris [8]; 194 mL/min in the assay on Canis familiaris [11]; 137 mL/min in the assay with Canis familiaris [12]; 124 mL/min with Canis familiaris [15]. Moreover, the Change in the assay with Canis familiaris [1] was -47%.
For the compound `CCCCCC(O)CCCC(Cc1ccc(CCC(=O)O)cc1)C(C)=O` (stereo unspecified), the Change with Canis familiaris [1] is 13%.
On to `CC(=O)C(CCCc1ccc(C(=O)O)cc1)CCCC1(O)CCCCC1` (stereo unspecified), for which the Change with Canis familiaris [1] was -42%.
On the same count and under the same terms, the result for `CS(=O)(=O)N(CCCc1ccc(C(=O)O)cc1)CCCC1(O)CCCCC1` reads -7%; that for `CS(=O)(=O)N(CC#CC1(O)CCCCC1)CCCc1ccc(C(=O)O)cc1`, -10%; that for `CCCCCC(O)CCCC(CCCc1ccc(C(=O)O)cc1)C(C)O` (stereo unspecified), -19%.
In the case of `CCCCCC(O)CCCC(CCCCc1ccccc1C(=O)O)C(C)=O` (stereo unspecified), the Change in the assay with Canis familiaris [1] stood at 19%.
Still for that read-out and setting: the result for `CCCOCC(O)CCCC(CCCc1ccc(C(=O)O)cc1)C(C)=O` (stereo unspecified) reads -43%; that for `CCCCCC(O)CCCC(CCCCc1ccc(C(=O)O)cc1)C(C)=O` (stereo unspecified), 18%.
